# Experimental data from ChEMBL document CHEMBL3826889, “Symmetrical bis-tertiary amines as novel CXCR4 inhibitors” (2016).
# Legend:
# [1] = target: C-X-C chemokine receptor type 4 (Homo sapiens) (UniProt P61073); assay: Displacement of biotinylated TN14003 from CXCR4 CXCL12 binding domain in human MDA-MB-231 cells preincubated for 10 mins followed by biotinylated TN14003 addition measured after 30 mins using streptavidin-conjugated rhodamine by fluorescence microscopic analysis; type: cell-based
# Chain of C-X-C chemokine receptor type 4 (Homo sapiens) (P61073 whole entry, the tested form may be a part): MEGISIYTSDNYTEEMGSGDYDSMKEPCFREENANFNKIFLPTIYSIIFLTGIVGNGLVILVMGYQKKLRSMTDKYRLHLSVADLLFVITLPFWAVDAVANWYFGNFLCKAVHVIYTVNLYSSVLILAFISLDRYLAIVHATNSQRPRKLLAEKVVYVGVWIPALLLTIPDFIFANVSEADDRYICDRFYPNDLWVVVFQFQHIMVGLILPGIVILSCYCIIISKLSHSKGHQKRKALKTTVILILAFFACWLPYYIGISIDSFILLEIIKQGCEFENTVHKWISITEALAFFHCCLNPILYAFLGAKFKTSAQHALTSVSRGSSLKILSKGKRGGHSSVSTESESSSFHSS
# Outline: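 MDA-MB-231 cells, 2 × 10^4 per well, seeded 2 days prior. Compound at 1, 10, 100 or 1000 nM for 10 min at room temperature, then fixed in 4% ice-cold paraformaldehyde and rehydrated in PBS. Then 0.05 μg/mL biotinylated TN14003 for 30 min at RT, PBS washes, streptavidin-rhodamine (1:150) for 30 min at RT. Fluorescence microscopy. EC = lowest concentration giving significant fluorescence reduction vs control; semi-quantitative.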
# MDA-MB-231 = assay: Inhibition of […]-induced invasion of human MDA-MB-231 cells at 100 nM after 22 hrs by hematoxylin/eosin-staining based matrigel assay; type: functional; conditions: MDA-MB-231, 22 h
# Outline: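 Invasion chambers with Matrigel-coated 8 μm pore support. MDA-MB-231 cells treated with compound at 100 nM before seeding in the top chamber; CXCL12α at 200 ng/mL in the bottom chamber as chemoattractant. Incubation 22 h, humidified. Non-invading cells swabbed off; invaded cells fixed in methanol and H&E-stained, then counted to give percent invasion.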
# Mus musculus = assay: Antiinflammatory activity against carrageenan-induced paw edema in C57BL/6J mouse assessed as inhibition of edema volume at 300 ug/kg, ip daily administered 30 mins post carrageenan-challenge measured post 2 hrs of last injection; type: functional
# Outline: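 Acute paw inflammation in female C57BL/6J mice: 50 μL λ-carrageenan (1% w/v in saline) injected s.c. into one hind paw, saline into the contralateral paw. Dosing i.p. daily from 30 min after challenge, in 10% DMSO / 90% of 45% (2-hydroxypropyl)-β-cyclodextrin in PBS; vehicle controls. Sacrifice at 74 h post-challenge, 2 h after last dose. Paw thickness by caliper; edema = injected minus contralateral. Suppression % vs vehicle group; 5 mice/group.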
SMILES,EC [1],inhibition at 0.1 µM (MDA-MB-231),inhibition in vivo at 0.3 mg/kg (Mus musculus)
CN(Cc1ccc(CN(C)Cc2ccccc2Cl)cc1)Cc1ccccc1Cl,> 1000 nM,–,–
COc1cccc(CN(C)Cc2ccc(CN(C)Cc3cccc(OC)c3)cc2)c1,10 nM,< 50%,–
CN(Cc1ccc(F)cc1)Cc1ccc(CN(C)Cc2ccc(F)cc2)cc1,> 1000 nM,–,–
CN(Cc1ccc(CN(C)c2ccc(F)cc2)cc1)c1ccc(F)cc1,100 nM,66.4%,–
N=C(N)NCCC[C@@H]1NC(=O)[C@H](Cc2ccc(O)cc2)NC(=O)[C@H]2CCCN2C(=O)[C@@H](CCCCN)NC(=O)[C@@H](CCCCN)NC(=O)[C@H](CCCNC(=N)N)NC(=O)[C@H](Cc2ccc(O)cc2)NC(=O)[C@H](NC(=O)[C@@H](Cc2ccc3ccccc3c2)NC(=O)[C@H](CCCNC(=N)N)NC(=O)[C@@H](CCCNC(=N)N)NC(=O)c2ccc(F)cc2)CSSC[C@H](C(=O)N[C@H](CCCNC(=N)N)C(N)=O)NC(=O)[C@@H](CCCNC(N)=O)NC1=O (stereo in doubt),–,–,48%
CN(Cc1ccc(CN(C)Cc2cccc(F)c2)cc1)Cc1cccc(F)c1,> 1000 nM,–,–
CN(Cc1ccc(CN(C)Cc2ccccn2)cc1)Cc1ccccn1,> 1000 nM,–,–

# Second part, led by results:
EC [1],SMILES,inhibition at 0.1 µM (MDA-MB-231),inhibition in vivo at 0.3 mg/kg (Mus musculus)
> 1000 nM,CN(Cc1ccc(CN(C)Cc2ccccc2F)cc1)Cc1ccccc1F,–,–
1000 nM,CN(Cc1ccc(CN(C)Cc2cccc(Cl)c2)cc1)Cc1cccc(Cl)c1,–,–
1000 nM,c1cc(CN2CCCC2)ccc1CN1CCCC1,–,–
10 nM,c1cc(CN2CCCCC2)ccc1CN1CCCCC1,< 50%,–
1000 nM,c1ccc(CN(Cc2ccc(CN(Cc3ccccc3)CC3CC3)cc2)CC2CC2)cc1,–,–
1000 nM,CCN(Cc1ccccc1)Cc1ccc(CN(CC)Cc2ccccc2)cc1,–,–
> 1000 nM,CN(Cc1ccncc1)Cc1ccc(CN(C)Cc2ccncc2)cc1,–,–
1000 nM,c1cc(CN2CCCNCCNCCCNCC2)ccc1CN1CCCNCCNCCCNCC1 [PLERIXAFOR],62%,–
> 1000 nM,CN(Cc1ccc(CN(C)Cc2cccnc2)cc1)Cc1cccnc1,–,–
1000 nM,CN(Cc1ccc(CN(C)c2ccccc2)cc1)c1ccccc1,–,–
> 1000 nM,c1cc(CN2CCOCC2)ccc1CN1CCOCC1,–,–
